Results taken from ChEMBL document CHEMBL1144264, “Structure-activity relationship studies on ortho-substituted cinnamic acids, a new class of selective EP(3) antagonists” (Bioorg Med Chem Lett, 2005).

Columns and labels:
[1] = molecular target: T1, Prostaglandin E2 receptor EP3 subtype (Homo sapiens, UniProt P43115); experiment: Binding affinity for human prostanoid EP3 receptor
T1 sequence (P43115 whole entry): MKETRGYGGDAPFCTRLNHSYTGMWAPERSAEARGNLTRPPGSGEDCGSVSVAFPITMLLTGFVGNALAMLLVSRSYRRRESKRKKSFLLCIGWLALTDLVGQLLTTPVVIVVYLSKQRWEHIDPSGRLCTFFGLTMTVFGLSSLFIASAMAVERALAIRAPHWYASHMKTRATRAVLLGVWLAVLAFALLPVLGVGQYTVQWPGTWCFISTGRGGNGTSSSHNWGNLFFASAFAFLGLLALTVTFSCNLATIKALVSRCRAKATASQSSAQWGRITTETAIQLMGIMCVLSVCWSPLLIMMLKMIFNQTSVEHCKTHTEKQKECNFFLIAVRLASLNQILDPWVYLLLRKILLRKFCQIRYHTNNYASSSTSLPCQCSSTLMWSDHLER

[2] = molecular target: Prostaglandin E2 receptor EP2 subtype (Homo sapiens, UniProt P43116); experiment: Binding affinity for human prostanoid EP2 receptor
[3] = molecular target: T2, Prostaglandin E2 receptor EP1 subtype (Homo sapiens, UniProt P34995); experiment: Binding affinity for human prostanoid EP1 receptor
T2 sequence (P34995 whole entry): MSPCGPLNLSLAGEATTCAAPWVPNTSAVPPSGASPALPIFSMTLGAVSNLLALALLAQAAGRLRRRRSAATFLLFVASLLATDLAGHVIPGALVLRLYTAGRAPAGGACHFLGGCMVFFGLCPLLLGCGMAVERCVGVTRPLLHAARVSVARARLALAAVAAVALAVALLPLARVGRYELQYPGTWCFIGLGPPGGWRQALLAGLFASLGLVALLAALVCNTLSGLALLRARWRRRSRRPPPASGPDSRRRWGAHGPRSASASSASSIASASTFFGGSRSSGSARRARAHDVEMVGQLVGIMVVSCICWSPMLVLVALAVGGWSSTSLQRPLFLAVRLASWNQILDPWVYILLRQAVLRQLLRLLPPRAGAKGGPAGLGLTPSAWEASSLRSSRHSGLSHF

[4] = molecular target: Prostaglandin E2 receptor EP4 subtype (Homo sapiens, UniProt P35408); experiment: Binding affinity for human prostanoid EP4 receptor
[5] = test system: HEK293; experiment: Inhibition of c-AMP production in HEK (EBNA) cells was determined by c-AMP assay; assay type: functional, HEK293-EBNA; details: Homo sapiens
Summary of the method: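 Functional cAMP read-out in HEK (EBNA) cells expressing the receptor: antagonism scored as reversal of EP3-mediated inhibition of cAMP production; EP2 activity scored as stimulation of cAMP production.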

[6] = Clearance in rats after 10 mg/kg peroral and 5 mg/kg intravenous administration as sodium salts; assay type: ADME, organism-based; details: rat, in vivo
Summary of the method: (§1)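 Male Sprague–Dawley rats, 300–400 g. Oral bioavailability, clearance (mL/min/kg), Cmax (µM, with time of peak) and half-life derived from plasma profiles.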

[7] = Maximum concentration in rats after 10 mg/kg peroral and 5 mg/kg intravenous administration as sodium salts; assay type: ADME, organism-based; details: rat, in vivo, po; summary of the method: as §1
[8] = Half life in rats after 10 mg/kg peroral and 5 mg/kg intravenous administration as sodium salts; assay type: ADME, organism-based; details: rat, in vivo; summary of the method: as §1
[9] = Bioavailability in rat (dose 10 mg/kg p.o. and 5 mg/kg i.v.) (dosed as sodium salt); assay type: ADME, organism-based; details: in vivo, po; summary of the method: as §1
[10] = test system: HEK293; experiment: Stimulation of c-AMP production in HEK (EBNA) cells was determined by c-AMP assay; details: Homo sapiens

Prostaglandin E2 receptor EP4 subtype, sequence (P35408 whole entry): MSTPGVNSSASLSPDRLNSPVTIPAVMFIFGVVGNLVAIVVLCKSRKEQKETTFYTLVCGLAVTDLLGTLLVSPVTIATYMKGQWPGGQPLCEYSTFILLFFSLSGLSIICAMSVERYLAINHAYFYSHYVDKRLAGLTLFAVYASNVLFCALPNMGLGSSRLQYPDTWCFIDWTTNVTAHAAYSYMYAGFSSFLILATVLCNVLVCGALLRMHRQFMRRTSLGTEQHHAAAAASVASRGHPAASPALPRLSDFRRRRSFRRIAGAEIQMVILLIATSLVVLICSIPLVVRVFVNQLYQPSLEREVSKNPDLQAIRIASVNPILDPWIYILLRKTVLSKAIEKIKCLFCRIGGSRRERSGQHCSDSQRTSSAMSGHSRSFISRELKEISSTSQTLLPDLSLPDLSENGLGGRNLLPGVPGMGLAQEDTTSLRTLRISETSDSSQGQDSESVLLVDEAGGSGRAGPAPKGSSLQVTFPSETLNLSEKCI
Prostaglandin E2 receptor EP2 subtype, sequence (P43116 whole entry): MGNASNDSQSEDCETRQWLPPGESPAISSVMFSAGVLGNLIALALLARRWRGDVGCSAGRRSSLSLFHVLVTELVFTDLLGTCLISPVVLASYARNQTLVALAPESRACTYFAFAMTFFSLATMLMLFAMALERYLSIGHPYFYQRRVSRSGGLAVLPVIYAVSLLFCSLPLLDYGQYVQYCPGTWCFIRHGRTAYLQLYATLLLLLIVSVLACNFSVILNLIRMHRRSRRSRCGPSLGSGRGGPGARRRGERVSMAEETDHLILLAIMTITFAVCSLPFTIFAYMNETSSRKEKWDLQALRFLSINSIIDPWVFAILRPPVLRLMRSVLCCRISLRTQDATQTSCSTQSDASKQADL

Row | SMILES | Ki [1] [nM] | Ki [2] [nM] | Ki [3] [nM] | Ki [4] [nM] | Kb [5] [nM] | clearance [6] [mL/min/kg] | Cmax [7] [µM] | half-life [8] [h] | bioavailability [9] [%] | Kb [10] [nM]
1 | O=C(O)/C=C/c1ccccc1/C=C/Cc1ccccc1OCc1ccccc1.O=C(O)/C=C/c1ccccc1C/C=C\c1ccccc1OCc1ccccc1 | 25 | 680 | 24000 | 1000 | 50 |  |  |  |  | 
2 | O=C(O)/C=C/c1ccccc1/C=C/Cc1cccc(OCc2ccccc2)c1.O=C(O)/C=C/c1ccccc1C/C=C\c1cccc(OCc2ccccc2)c1 | 50 | 18 | 14000 | 450 | 62 |  |  |  |  | 
3 | Cc1cccc(/C=C/Cc2cccc(/C=C/C(=O)O)c2)c1OCc1ccccc1.Cc1cccc(C/C=C/c2cccc(/C=C/C(=O)O)c2)c1OCc1ccccc1 | 2000 | 630 | 21000 | 3100 |  |  |  |  |  | 
4 | Cc1cccc(/C=C/Cc2ccc(/C=C/C(=O)O)cc2)c1OCc1ccccc1.Cc1cccc(C/C=C\c2ccc(/C=C/C(=O)O)cc2)c1OCc1ccccc1 | 2900 | 1700 | > 30000 | 5500 |  |  |  |  |  | 
5 | Cc1cccc(/C=C\Cc2ccccc2C(=O)O)c1OCc1ccccc1.Cc1cccc(C/C=C/c2ccccc2C(=O)O)c1OCc1ccccc1 | 2700 | 7100 | 16000 | 5700 |  |  |  |  |  | 
6 | Cc1cccc(/C=C/Cc2ccccc2CC(=O)O)c1OCc1ccccc1.Cc1cccc(C/C=C/c2ccccc2CC(=O)O)c1OCc1ccccc1 | 3400 | 2900 | 21000 | 4300 |  |  |  |  |  | 
7 | CC(=O)c1ccc(OCc2ccccc2)c(/C=C/Cc2ccccc2/C=C/C(=O)O)c1.CC(=O)c1ccc(OCc2ccccc2)c(C/C=C/c2ccccc2/C=C/C(=O)O)c1 | 260 | 8700 | 2800 | 830 |  |  |  |  |  | 
8 | O=C(O)/C=C/c1ccccc1/C=C/Cc1cccc(CO)c1OCc1c(Cl)cccc1Cl.O=C(O)/C=C/c1ccccc1C/C=C/c1cccc(CO)c1OCc1c(Cl)cccc1Cl | 13 | 2500 | 7100 | 740 |  |  |  |  |  | 
9 | O=C(O)/C=C/c1ccccc1/C=C/Cc1ccccc1.O=C(O)/C=C/c1ccccc1C/C=C/c1ccccc1 | 100 | 1400 | > 100000 | 4400 |  |  |  |  |  | 
10 | COc1ccc(/C=C/Cc2ccccc2/C=C/C(=O)O)cc1.COc1ccc(C/C=C/c2ccccc2/C=C/C(=O)O)cc1 | 68 | 2500 | > 100000 | 6200 |  |  |  |  |  | 
11 | COc1cc(/C=C\Cc2ccccc2/C=C/C(=O)O)ccc1OCc1ccccc1.COc1cc(C/C=C/c2ccccc2/C=C/C(=O)O)ccc1OCc1ccccc1 | 8 | 750 | > 20000 | 610 | 6 |  |  |  |  | 
12 | Cc1cccc(/C=C/Cc2ccccc2/C=C/C(=O)O)c1OCc1ccccc1 |  |  |  |  | 17 |  |  |  |  | 
13 | Cc1cccc(/C=C/Cc2ccccc2/C=C/C(=O)O)c1OCc1ccc(F)cc1 | 7 | 4100 | 17000 | 2400 | 4 |  |  |  |  | 
14 | Cc1cccc(CCCc2ccccc2CCC(=O)O)c1OCc1ccccc1 | 65 | 940 | 23000 | 440 |  |  |  |  |  | 
15 | Cc1cccc(/C=C/Cc2ccccc2/C=C/C(=O)O)c1O | 10 | 7300 | 68000 | 1600 | 28 |  |  |  |  | 
16 | Cc1cccc(/C=C/C(O)c2ccccc2/C=C/C(=O)O)c1OCc1c(Cl)cccc1Cl (configuration not stated) | 10 | 2100 | 3000 | 930 | 30 |  |  |  |  | 
17 | O=C(O)/C=C/c1ccccc1/C=C/c1ccccc1OCc1ccccc1 | 1400 | 8 | 45000 | 2800 |  | 16 | 1.7 | 2 | 17 | 3
18 | COc1cccc(CCCc2ccccc2/C=C/C(=O)O)c1OCc1ccccc1 | 19 | 1100 | > 9000 | 4300 | 29 |  |  |  |  | 
19 | Cc1cccc(/C=C/Cc2ccccc2/C=C/C(=O)O)c1OCc1c(Cl)cccc1Cl | 3 | 5400 | 6700 | 620 | 6 | 5.8 | 25 | 2 | 74 | 
20 | Cc1cccc(C(O)/C=C/c2ccccc2/C=C/C(=O)O)c1OCc1c(Cl)cccc1Cl (configuration not stated) | 9 | 3900 | 13000 | 1000 | 30 |  |  |  |  | 
21 | Cc1cccc(CCCc2ccccc2/C=C/C(=O)O)c1OCc1ccccc1 | 13 | 380 | > 10000 | 2900 | 38 |  |  |  |  | 
22 | Cc1cccc(/C=C/Cc2ccccc2/C=C/C(=O)O)c1OCc1ccccc1.Cc1cccc(C/C=C/c2ccccc2/C=C/C(=O)O)c1OCc1ccccc1 (stereo in doubt; 2a) | 13 | 550 |  | 1200 |  |  |  |  |  | 
23 | Cc1cccc(/C=C/Cc2ccccc2/C=C/C(=O)O)c1OCc1ccccc1.Cc1cccc(C/C=C/c2ccccc2/C=C/C(=O)O)c1OCc1ccccc1 (stereo in doubt; 2a/3a) | 9 | 860 | 19000 | 2000 | 32 | 10 | 22 | 2 | 97 | 
